Source: ChEMBL document CHEMBL1154634, “Tea catechins inhibit hepatocyte growth factor receptor (MET kinase) activity in human colon cancer cells: kinetic and molecular docking studies” (J Med Chem, 2009)
pIC50, pKi: −log10 of the molar value. The source made the active and inactive calls. No cut-off for these calls is given here.

Key:
[1] = target: T1, Hepatocyte growth factor receptor (Homo sapiens, UniProt P08581); experiment: Inhibition of MET kinase
Procedure, shortened: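 Cell-free MET kinase activity assay run over a range of inhibitor concentrations; IC50 taken as the concentration giving 50% inhibition of kinase activity; data as mean ± SD, n = 3.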

[2] = target: T1, Hepatocyte growth factor receptor; experiment: Inhibition of hepatocyte growth factor-induced MET phosphorylation in human HCT116 cells at 5 uM after 30 mins by immunoblot; assay type: cell-based
Procedure, shortened: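 Whole-cell lysates immunoblotted for phospho-MET and total MET, with β-actin as loading control; densitometry with phospho-MET normalized to total MET.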

Mus musculus = experiment: Plasma concentration in po dosed mouse; assay type: ADME, organism-based; settings: in vivo
[3] = target: T1, Hepatocyte growth factor receptor; experiment: Inhibition of MET kinase by Dixon plot analysis
Procedure, shortened: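 MET kinase activity measured at several inhibitor concentrations; Dixon plot (1/V versus [I]) and Cornish-Bowden plot ([S]/V versus [I]) used to assign inhibition type; Ki derived by linear regression of the Dixon plot.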

Homo sapiens = experiment: Plasma concentration in po dosed human; assay type: ADME, organism-based; settings: in vivo

T1 sequence (P08581 whole entry): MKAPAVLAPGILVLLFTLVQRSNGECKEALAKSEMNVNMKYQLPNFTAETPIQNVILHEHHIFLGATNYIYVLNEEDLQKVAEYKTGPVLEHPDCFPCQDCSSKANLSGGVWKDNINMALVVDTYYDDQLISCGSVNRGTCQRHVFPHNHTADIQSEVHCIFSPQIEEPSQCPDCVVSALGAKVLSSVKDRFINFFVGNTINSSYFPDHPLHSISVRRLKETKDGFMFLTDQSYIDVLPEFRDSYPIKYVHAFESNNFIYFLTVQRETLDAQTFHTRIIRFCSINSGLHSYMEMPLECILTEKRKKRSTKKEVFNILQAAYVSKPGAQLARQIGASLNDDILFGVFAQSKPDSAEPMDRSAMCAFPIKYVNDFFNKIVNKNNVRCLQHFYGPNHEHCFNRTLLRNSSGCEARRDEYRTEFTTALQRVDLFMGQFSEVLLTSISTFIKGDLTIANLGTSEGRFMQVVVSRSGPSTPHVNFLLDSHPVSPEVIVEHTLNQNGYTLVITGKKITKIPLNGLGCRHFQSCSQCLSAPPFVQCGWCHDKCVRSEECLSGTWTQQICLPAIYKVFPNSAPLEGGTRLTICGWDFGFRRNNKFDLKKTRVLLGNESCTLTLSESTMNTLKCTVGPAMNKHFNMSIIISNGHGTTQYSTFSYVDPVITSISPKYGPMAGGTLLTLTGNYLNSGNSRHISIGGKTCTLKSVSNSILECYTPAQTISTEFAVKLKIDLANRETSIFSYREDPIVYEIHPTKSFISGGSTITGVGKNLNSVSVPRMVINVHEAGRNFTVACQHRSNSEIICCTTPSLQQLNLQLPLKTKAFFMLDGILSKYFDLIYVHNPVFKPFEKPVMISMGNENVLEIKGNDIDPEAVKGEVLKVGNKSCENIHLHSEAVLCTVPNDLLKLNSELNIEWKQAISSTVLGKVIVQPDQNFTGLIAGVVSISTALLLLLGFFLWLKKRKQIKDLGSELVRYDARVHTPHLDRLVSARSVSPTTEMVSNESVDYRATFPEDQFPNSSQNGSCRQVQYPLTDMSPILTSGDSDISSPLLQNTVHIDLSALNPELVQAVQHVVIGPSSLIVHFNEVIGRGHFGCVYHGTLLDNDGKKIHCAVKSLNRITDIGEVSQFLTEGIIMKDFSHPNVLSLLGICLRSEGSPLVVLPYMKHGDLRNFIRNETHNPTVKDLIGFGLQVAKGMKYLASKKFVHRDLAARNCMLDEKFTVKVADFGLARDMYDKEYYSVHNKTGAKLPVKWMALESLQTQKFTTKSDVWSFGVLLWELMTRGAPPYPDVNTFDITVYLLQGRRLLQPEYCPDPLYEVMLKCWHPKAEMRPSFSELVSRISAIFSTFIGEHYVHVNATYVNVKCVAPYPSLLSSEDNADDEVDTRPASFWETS

| Structure (SMILES) | inhibition [1] | inhibition [2] | pIC50 [1] | other results |
| --- | --- | --- | --- | --- |
| O=C(O)c1cc(O)c(O)c(O)c1 | inactive | – | – | – |
| Oc1cc(O)c2c(c1)O[C@@H](c1ccc(O)c(O)c1)[C@H](O)C2 | inactive | – | – | – |
| O=C(O[C@@H]1Cc2c(O)cc(O)cc2O[C@H]1c1cc(O)c(O)c(O)c1)c1cc(O)c(O)c(O)c1 [GALLOCATECHIN GALLATE] | – | Active | 5.00 | – |
| O=C(O[C@@H]1Cc2c(O)cc(O)cc2O[C@@H]1c1ccc(O)c(O)c1)c1cc(O)c(O)c(O)c1 [EPICATECHIN GALLATE] | – | Active | 5.00 | – |
| Oc1cc(O)c2c(c1)O[C@H](c1ccc(O)c(O)c1)[C@H](O)C2 | inactive | – | – | – |
| O=C(O[C@@H]1Cc2c(O)cc(O)cc2O[C@@H]1c1cc(O)c(O)c(O)c1)c1cc(O)c(O)c(O)c1 [EPIGALOCATECHIN GALLATE] | – | Active | 5.00 | concentration (Mus musculus): 9 µM; pKi [3]: 5.48; concentration (Homo sapiens): 7.5 µM |
| Oc1cc(O)c2c(c1)O[C@H](c1cc(O)c(O)c(O)c1)[C@H](O)C2 | inactive | – | – | – |
